Data set [1] in a line: Compound E and XR9576 levels in brain tissue. Format: in vivo, mouse. Conditions: LC-MS. In short, it runs like this: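 Brain hemispheres were homogenised by shaking with a steel ball (5 min, 20 Hz) in 45% methanol/45% acetonitrile/8% water/2% formic acid containing 1 µM internal standard, at 200 mg/ml. Extracts were centrifuged, filtered (0.8 µm) and run on capillary LC-MS (PLRPS column; water/acetonitrile gradient with 0.1% formic acid). Levels were quantified from internal-standard-normalised peak areas against an external curve prepared in control mouse brain extract.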

Data set [2] has as its system mRNA of genes related to APP processing or Aβ clearance. Put plainly: qRT-PCR of APP processing and Aβ clearance genes in brain. Format: in vivo, mouse. Conditions: 2 h after 80 mg/kg i.v.; cortex; n = 6/group; P = 0.08-0.94. In short, it runs like this:
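3-month-old mice received the Pgp inhibitor (80 mg/kg i.v.) or vehicle (5% dextrose) and were killed 2 h later. Cortical total RNA was reverse transcribed and run by SYBR Green qPCR with dissociation-curve checks. Genes were APP, PSEN1/2, nicastrin, APH-1, BACE1, ADAM10/17, Pgp, LRP1, IDE, NEP, MMP2 and MMP9. Levels were derived by ΔΔCt against mouse GAPDH and compared by t tests corrected for multiple comparisons.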
A general note: Real-time PCR tracks product formation cycle by cycle.

The test system of the next data set is P-glycoprotein (Pgp). Conditions: rodents; ref Bankstahl et al., 2008; cited from earlier work.
A further data set concerns ISF Aβ40. Put plainly: baseline ISF Aβ40 in hippocampus measured with calibrated Aβ40 MIE. It counts as in vivo, APP/PS1 mice. Conditions: 60 min after XR9576 80 mg/kg; n = 8; mean ± SEM; control mice 99.12 ± 19.28 (n = 15); P = 0.008.
The subject of the next data set is LRP1. Put plainly: LRP1 protein levels in brain tissue. Conditions: after XR9576 administration; n = 9/group; P = 0.35. Format: in vivo, mouse.
In the next data set the test system is ISF Aβ. The data set is described as follows: in vivo microdialysis of ISF Aβ during isoflurane anesthesia. Further details: species or system mouse. Conditions: first 3 h of isoflurane anesthesia, n = 4, not significant, P = 0.135.

Results on three compounds are retold here after PMC4854730 (The Journal of Experimental Medicine, 2016).

Each structure is given as a SMILES string.

For `C[C@H](NC(=O)Cc1cc(F)cc(F)c1)C(=O)N[C@H]1N=C(c2ccccc2)c2ccccc2N(C)C1=O` [Compound E], the “Compound E level in brain tissue” value in data set [1] (within 5 min after intraperitoneal injection (30 mg/kg)) was 395 nM.

On to `COc1cc2c(cc1OC)CN(CCc1ccc(NC(=O)c3cc(OC)c(OC)cc3NC(=O)c3cnc4ccccc4c3)cc1)CC2` [XR9576], for which the “mRNA expression levels in the brain” value in data set [2] is listed as “did not find significant differences”. For the same compound, in the data set on P-glycoprotein (Pgp), the “time of maximum inhibition of Pgp activity after injection” value is 30 min. In addition, the “XR9576 level in brain tissue” value in data set [1] (1 h after injection, mouse brain extract, mean ± SEM) amounted to 533.0 ± 68.11 µM. In the data set on ISF Aβ40, the “absolute baseline concentration of ISF Aβ40” value amounted to 283.9 ± 80.38. Moreover, the “LRP1 protein levels in hippocampus” value with LRP1 is recorded as “did not change”.

In the case of `FC(F)OC(Cl)C(F)(F)F` (stereo not shown) [isoflurane], the “decrease of ISF Aβ levels” value with ISF Aβ is given as 14%.
